Common to all, as to type: functional
In test [1] the test system is Streptococcus pneumoniae. Put plainly: Antimicrobial activity against erythromycin-resistant Streptococcus pneumoniae assessed as susceptible isolates by broth microdilution method. In a few lines:
(§1)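 Isolates were tested by broth microdilution in commercial microtiter trays. Medium was cation-adjusted Mueller-Hinton broth supplemented with 3 to 5% lysed horse blood. MICs were interpreted by CLSI criteria. For penicillin, the pre-2008 breakpoints were applied (susceptible ≤0.06 mg/liter).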
For orientation: Broth dilution looks for growth in wells or tubes with falling amounts of substance.

Test [2] concerns Streptococcus pneumoniae. Put plainly: Antimicrobial activity against erythromycin-resistant Streptococcus pneumoniae assessed as resistant isolates by broth microdilution method. Summed up:
as §1

Test [3] concerns Streptococcus pneumoniae. Put plainly: Antimicrobial activity against erythromycin-resistant Streptococcus pneumoniae by broth microdilution method. Summed up: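 Isolates were tested by broth microdilution in commercial microtiter trays. Medium was cation-adjusted Mueller-Hinton broth supplemented with 3 to 5% lysed horse blood. MICs were interpreted by CLSI criteria.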
The subject of test [4] is Streptococcus pneumoniae. Put plainly: Antimicrobial activity against erythromycin-resistant Streptococcus pneumoniae by broth microdilution method in presence of clavulanic acid. Summed up:
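Broth microdilution in commercial pre-made microtiter trays using cation-adjusted Mueller-Hinton broth with 3 to 5% lysed horse blood. Pneumococcal isolates were tested, and MICs were interpreted by CLSI criteria.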

Test [5] relates to Streptococcus pneumoniae. Put plainly: Antimicrobial activity against erythromycin-resistant Streptococcus pneumoniae assessed as susceptible isolates by broth microdilution method in presence of clavulanic acid. Summed up: as §1
Test [6] deals with Streptococcus pneumoniae. Put plainly: Antimicrobial activity against erythromycin-resistant Streptococcus pneumoniae assessed as resistant isolates by broth microdilution method in presence of clavulanic acid. Summed up:
as §1

In brackets after ≈: the same amount, converted by molar mass.

Broadly, the MIC is the lowest concentration found to suppress growth. One may read the MIC50 as an inhibitory concentration at the 50% level, which refers to growth in some studies and to a panel of isolates in others. Usually MIC90 stands for the lowest concentration that inhibits either 90% of growth or 90% of the strains tested, depending on the study. Regarding `COc1c(N2CCNC(C)C2)c(F)cc2c(=O)c(C(=O)O)cn(C3CC3)c12` (stereo not drawn) [GATIFLOXACIN], in the test with Streptococcus pneumoniae [1], the Activity was 100%. Further, the Activity in the test on Streptococcus pneumoniae [2] turned out to be 0%. In addition, in the test on Streptococcus pneumoniae [3], the MIC was < 0.5 µg/mL, the MIC50 is < 0.5 µg/mL and the MIC90 was < 0.5 µg/mL.

On to `C[C@H]1COc2c(N3CCN(C)CC3)c(F)cc3c(=O)c(C(=O)O)cn1c23.C[C@H]1COc2c(N3CCN(C)CC3)c(F)cc3c(=O)c(C(=O)O)cn1c23.O` [LEVOFLOXACIN], for which the Activity in the test with Streptococcus pneumoniae [1] was 100%. In the test on Streptococcus pneumoniae [2], the Activity came to 0%. For the same molecule, in the test on Streptococcus pneumoniae [3], the MIC50 turned out to be 1 µg/mL and the MIC90 is 1 µg/mL.

For the molecule `CC1(C)S[C@@H]2[C@H](NC(=O)Cc3ccccc3)C(=O)N2[C@H]1C(=O)O` [PENICILLIN G], the Activity in the test with Streptococcus pneumoniae [1] is on record as 24.5%. For the same molecule, the Activity in the test on Streptococcus pneumoniae [2] turned out to be 68.6%. In the test with Streptococcus pneumoniae [3], the MIC50 turned out to be 2 µg/mL (≈ 5.98 µM) and the MIC90 was determined as 4 µg/mL (≈ 12 µM).

In the case of `CC1(C)S[C@@H]2[C@H](NC(=O)[C@H](N)c3ccc(O)cc3)C(=O)N2[C@H]1C(=O)O` [AMOXICILLIN], in the test on Streptococcus pneumoniae [4], the MIC is < 2 µg/mL, the MIC50 was < 2 µg/mL and the MIC90 is > 8 µg/mL. Besides, in the test with Streptococcus pneumoniae [5], the Activity was determined as 66.7%. Besides, the Activity in the test on Streptococcus pneumoniae [6] came to 28.4%.

Consider `CCC[C@@H]1C[C@@H](C(=O)N[C@@H]([C@H]2O[C@H](SC)[C@H](O)[C@@H](O)[C@H]2O)[C@H](C)Cl)N(C)C1` [CLINDAMYCIN], for which the Activity in the test with Streptococcus pneumoniae [1] is recorded as 30.4%. Also, the Activity with Streptococcus pneumoniae [2] amounted to 67.6%. Also, in the test on Streptococcus pneumoniae [3], the MIC50 was > 2 µg/mL and the MIC90 is > 2 µg/mL.

Regarding `CN[C@H](CC(C)C)C(=O)N[C@H]1C(=O)N[C@@H](CC(N)=O)C(=O)N[C@H]2C(=O)N[C@H]3C(=O)N[C@H](C(=O)N[C@H](C(=O)O)c4cc(O)cc(O)c4-c4cc3ccc4O)[C@H](O)c3ccc(c(Cl)c3)Oc3cc2cc(c3O[C@@H]2O[C@H](CO)[C@@H](O)[C@H](O)[C@H]2O[C@H]2C[C@](C)(N)[C@H](O)[C@H](C)O2)Oc2ccc(cc2Cl)[C@H]1O` [VANCOMYCIN], the Activity in the test with Streptococcus pneumoniae [1] worked out at 100%. Besides, the Activity in the test on Streptococcus pneumoniae [2] is 0%. Besides, in the test on Streptococcus pneumoniae [3], the MIC50 is < 0.5 µg/mL and the MIC90 is < 0.5 µg/mL.

For the molecule `O=C(N[C@H](CO)[C@H](O)c1ccc([N+](=O)[O-])cc1)C(Cl)Cl` [CHLORAMPHENICOL], the Activity in the test with Streptococcus pneumoniae [1] is on record as 66.7%. In addition, the Activity in the test on Streptococcus pneumoniae [2] was 33.3%. In the test on Streptococcus pneumoniae [3], this molecule registered an MIC50 of 4 µg/mL (≈ 12.4 µM) and an MIC90 of 8 µg/mL (≈ 24.8 µM).

Take `CC[C@H]1OC(=O)[C@H](C)[C@@H](O[C@H]2C[C@@](C)(OC)[C@@H](O)[C@H](C)O2)[C@H](C)[C@@H](O[C@@H]2O[C@H](C)C[C@H](N(C)C)[C@H]2O)[C@](C)(O)C[C@@H](C)CN(C)[C@H](C)[C@@H](O)[C@]1(C)O` [AZITHROMYCIN]: in the test with Streptococcus pneumoniae [1], the Activity was found to be 0%. For the same molecule, the Activity with Streptococcus pneumoniae [2] came out at 100%. Further, in the test on Streptococcus pneumoniae [3], the minimum inhibitory concentration (MIC) was > 2 µg/mL, the MIC50 was > 2 µg/mL and the MIC90 was > 2 µg/mL.

As to `CC(=O)NC[C@H]1CN(c2ccc(N3CCOCC3)c(F)c2)C(=O)O1` [LINEZOLID], the Activity with Streptococcus pneumoniae [1] is recorded as 100%; in the test with Streptococcus pneumoniae [2] it was 0%. Further, the MIC50 in the test with Streptococcus pneumoniae [3] is 1 µg/mL (≈ 2.96 µM). Besides, the MIC90 against Streptococcus pneumoniae [3] worked out at 1 µg/mL (≈ 2.96 µM).

With `CO/N=C(\C(=O)N[C@@H]1C(=O)N2C(C(=O)O)=C(COC(C)=O)CS[C@H]12)c1csc(N)n1` [CEFOTAXIME], in the test on Streptococcus pneumoniae [1], the Activity is 62.7%. The Activity with Streptococcus pneumoniae [2] came to 5.9%. Besides, in the test on Streptococcus pneumoniae [3], the MIC50 worked out at 1 µg/mL (≈ 2.2 µM) and the MIC90 was 2 µg/mL (≈ 4.39 µM).

With `C[C@@H](O)[C@H]1C(=O)N2C(C(=O)O)=C(S[C@@H]3CN[C@H](C(=O)N(C)C)C3)[C@H](C)[C@H]12` [MEROPENEM], the results for the Activity in the test on Streptococcus pneumoniae [1] and with Streptococcus pneumoniae [2] were 33.3% and 34.3%, respectively. For the same molecule, the MIC50 against Streptococcus pneumoniae [3] was 0.5 µg/mL (≈ 1.3 µM). The MIC90 in the test with Streptococcus pneumoniae [3] was determined as 1 µg/mL (≈ 2.61 µM).

In the case of `COc1c(N2C[C@@H]3CCCN[C@@H]3C2)c(F)cc2c(=O)c(C(=O)O)cn(C3CC3)c12` [MOXIFLOXACIN], the figures for the Activity with Streptococcus pneumoniae [1] and in the test with Streptococcus pneumoniae [2] were 100% and 0%, respectively.

Take `CC[C@H]1OC(=O)[C@H](C)[C@@H](O[C@H]2C[C@@](C)(OC)[C@@H](O)[C@H](C)O2)[C@H](C)[C@@H](O[C@@H]2O[C@H](C)C[C@H](N(C)C)[C@H]2O)[C@](C)(O)C[C@@H](C)C(=O)[C@H](C)[C@@H](O)[C@]1(C)O` [ERYTHROMYCIN]: in the test with Streptococcus pneumoniae [1], the Activity is 0%. Also, the Activity with Streptococcus pneumoniae [2] is reported as 100%. Besides, in the test with Streptococcus pneumoniae [3], the MIC was > 2 µg/mL, the MIC50 is > 2 µg/mL and the MIC90 was > 2 µg/mL.

With `CN(C)[C@@H]1C(O)=C(C(N)=O)C(=O)[C@@]2(O)C(O)=C3C(=O)c4c(O)cccc4[C@@](C)(O)[C@H]3C[C@@H]12` [TETRACYCLINE], the Activity with Streptococcus pneumoniae [1] was 24.5%; in the test with Streptococcus pneumoniae [2] it was 74.5%. Also, the MIC50 in the test on Streptococcus pneumoniae [3] was ≥ 8 µg/mL. Moreover, the MIC90 in the test with Streptococcus pneumoniae [3] is ≥ 8 µg/mL.

The record behind these values is ChEMBL document CHEMBL1671681, “Distribution of serotypes, genotypes, and resistance determinants among macrolide-resistant Streptococcus pneumoniae isolates” (2010).
